From ChEMBL document CHEMBL4346654 (Eur J Med Chem, 2019)
In brackets after ≈: the same amount, converted by molar mass.

Assays:
Assay type in all cases: functional
[1] = test system: Staphylococcus aureus; assay: Antibacterial activity against MLS-resistant Staphylococcus aureus PU 32 expressing inducible ermA gene assessed as reduction in microbial growth by CLSI based two-fold broth dilution method
[2] = test system: Streptococcus pneumoniae; assay: Antibacterial activity against erythromycin-susceptible Streptococcus pneumoniae ATCC49619 assessed as reduction in microbial growth by CLSI based two-fold broth dilution method
[3] = test system: Streptococcus pneumoniae; assay: Bactericidal activity against erythromycin-susceptible Streptococcus pneumoniae ATCC49619 pretreated followed by subculture in absence of compound measured after 24 hrs
How it was run: (§1)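 Isolates were identified by 16S rDNA sequencing. MIC was determined by CLSI-recommended two-fold broth dilution. For MBC, samples from 1–8 fold MIC were transferred to culture medium and subcultured for 24 h without antibiotic.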

[4] = test system: Haemophilus influenzae; assay: Antibacterial activity against azithromycin-susceptible Haemophilus influenzae ATCC 49247 assessed as reduction in microbial growth by CLSI based two-fold broth dilution method
[5] = test system: Streptococcus pneumoniae; assay: Selectivity ratio of MBC to MIC for erythromycin-susceptible Streptococcus pneumoniae ATCC49619; how it was run: as §1
[6] = test system: Streptococcus pneumoniae; assay: Antibacterial activity against Streptococcus pneumoniae 07P390 expressing constitutive ermB gene assessed as reduction in microbial growth by CLSI based two-fold broth dilution method
[7] = test system: Streptococcus pneumoniae; assay: Antibacterial activity against penicillin-susceptible Streptococcus pneumoniae PU 09 expressing mef gene assessed as reduction in microbial growth by CLSI based two-fold broth dilution method
[8] = test system: Streptococcus pneumoniae; assay: Bactericidal activity against penicillin-susceptible Streptococcus pneumoniae PU 09 expressing mef gene pretreated followed by subculture in absence of compound measured after 24 hrs; how it was run: as §1
[9] = test system: Streptococcus pneumoniae; assay: Selectivity ratio of MBC to MIC for penicillin-susceptible Streptococcus pneumoniae PU 09 expressing mef gene; how it was run: as §1
[10] = test system: Streptococcus pneumoniae; assay: Bactericidal activity against Streptococcus pneumoniae 07P390 expressing constitutive ermB gene pretreated followed by subculture in absence of compound measured after 24 hrs; how it was run: as §1
[11] = test system: Haemophilus influenzae; assay: Bactericidal activity against azithromycin-susceptible Haemophilus influenzae ATCC 49247 pretreated followed by subculture in absence of compound measured after 24 hrs; how it was run: as §1
[12] = test system: Haemophilus influenzae; assay: Selectivity ratio of MBC to MIC for azithromycin-susceptible Haemophilus influenzae ATCC 49247; how it was run: as §1
[13] = test system: Streptococcus pyogenes; assay: Antibacterial activity against MLS-resistant Streptococcus pyogenes 01-968 expressing inducible ermB gene assessed as reduction in microbial growth by CLSI based two-fold broth dilution method
[14] = test system: Streptococcus pyogenes; assay: Bactericidal activity against MLS-resistant Streptococcus pyogenes 01-968 expressing inducible ermB gene pretreated followed by subculture in absence of compound measured after 24 hrs
How it was run: (§2)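 MBC assay. Following MIC determination by CLSI standard two-fold broth dilution, samples at 1–8 fold MIC were transferred to fresh culture medium. They were subcultured for 24 h without antibiotic. Isolates were identified by 16S rDNA sequencing. S. aureus ATCC 29213 was used as a control strain.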

[15] = test system: Streptococcus pyogenes; assay: Selectivity ratio of MBC to MIC for MLS-resistant Streptococcus pyogenes 01-968 expressing inducible ermB gene
How it was run: (§3)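 MBC/MIC ratio. MIC was measured by CLSI standard two-fold broth dilution. MBC was measured by transferring samples at 1–8 fold MIC to culture medium and subculturing for 24 h without antibiotic. Isolates were identified by 16S rDNA sequencing.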

[16] = test system: Staphylococcus aureus; assay: Bactericidal activity against MLS/methicillin-resistant Staphylococcus aureus PU 32 expressing inducible ermA gene pretreated followed by subculture in absence of compound measured after 24 hrs; how it was run: as §2
[17] = test system: Staphylococcus aureus; assay: Selectivity ratio of MBC to MIC for MLS/methicillin-resistant Staphylococcus aureus PU 32 expressing inducible ermA gene; how it was run: as §3
[18] = test system: Staphylococcus aureus; assay: Antibacterial activity against MLS-resistant Staphylococcus aureus PU 20 expressing constitutive ermC gene assessed as reduction in microbial growth by CLSI based two-fold broth dilution method
[19] = test system: Staphylococcus aureus; assay: Bactericidal activity against MLS-resistant Staphylococcus aureus PU 20 expressing constitutive ermC gene pretreated followed by subculture in absence of compound measured after 24 hrs; how it was run: as §2
[20] = test system: Streptococcus pneumoniae; assay: Selectivity ratio of MBC to MIC for Streptococcus pneumoniae 07P390 expressing constitutive ermB gene; how it was run: as §1

CC[C@H]1OC(=O)[C@@](C)(F)C(=O)[C@H](C)[C@@H](O[C@@H]2O[C@H](C)C[C@H](N(C)C)[C@H]2O)[C@](C)(OC)C[C@@H](C)/C(=N\OC/C=C/c2cncc(C(N)=O)c2)[C@H](C)[C@H]2OC(=O)O[C@@]21C
MIC [1]: 0.25 µg/mL
MIC [2]: 0.031 µg/mL
MBC [3]: 0.031 µg/mL (≈ 0.0384 µM)
MIC [4]: 8 µg/mL
Selectivity ratio [5]: 1
MIC [6]: 32 µg/mL
MIC [7]: 0.5 µg/mL
MBC [8]: 1 µg/mL (≈ 1.24 µM)
Selectivity ratio [9]: 2
MBC [10]: > 32 µg/mL
MBC [11]: 16 µg/mL (≈ 19.8 µM)
Selectivity ratio [12]: 2
MIC [13]: 0.062 µg/mL
MBC [14]: > 0.5 µg/mL
Selectivity ratio [15]: >8
MBC [16]: > 2 µg/mL
Selectivity ratio [17]: >8
MIC [18]: 256 µg/mL
MBC [19]: > 256 µg/mL

CC[C@H]1OC(=O)[C@@](C)(F)C(=O)[C@H](C)[C@@H](O[C@@H]2O[C@H](C)C[C@H](N(C)C)[C@H]2O)[C@](C)(OC/C=C/c2ccc3[nH]cc(C(=O)O)c(=O)c3c2)C[C@@H](C)/C(=N\OC)[C@H](C)[C@H]2OC(=O)O[C@@]21C
MIC [1]: 0.5 µg/mL
MIC [2]: 0.062 µg/mL
MBC [3]: 0.062 µg/mL (≈ 0.0709 µM)
MIC [4]: 8 µg/mL
Selectivity ratio [5]: 1
MIC [6]: 0.5 µg/mL
MIC [7]: 2 µg/mL
MBC [8]: 4 µg/mL (≈ 4.58 µM)
Selectivity ratio [9]: 2
MBC [10]: 4 µg/mL (≈ 4.58 µM)
Selectivity ratio [20]: 8
MBC [11]: 16 µg/mL (≈ 18.3 µM)
Selectivity ratio [12]: 2
MIC [13]: 0.031 µg/mL
MBC [14]: 0.062 µg/mL (≈ 0.0709 µM)
Selectivity ratio [15]: 2
MBC [16]: 2 µg/mL (≈ 2.29 µM)
Selectivity ratio [17]: 4
MIC [18]: > 256 µg/mL

CC[C@H]1OC(=O)[C@@](C)(F)C(=O)[C@H](C)[C@@H](O[C@@H]2O[C@H](C)C[C@H](N(C)C)[C@H]2O)[C@](C)(OC)C[C@@H](C)/C(=N\OC/C=C/c2ccc3[nH]ccc(=O)c3c2)[C@H](C)[C@H]2OC(=O)O[C@@]21C
MIC [1]: 1 µg/mL
MIC [2]: 0.125 µg/mL
MBC [3]: 0.5 µg/mL (≈ 0.602 µM)
MIC [4]: 16 µg/mL
Selectivity ratio [5]: 4
MIC [6]: 16 µg/mL
MIC [7]: 4 µg/mL
MBC [8]: 8 µg/mL (≈ 9.64 µM)
Selectivity ratio [9]: 2
MBC [10]: 32 µg/mL (≈ 38.6 µM)
Selectivity ratio [20]: 2
MBC [11]: 32 µg/mL (≈ 38.6 µM)
Selectivity ratio [12]: 2
MIC [13]: 0.062 µg/mL
MBC [14]: > 0.5 µg/mL
Selectivity ratio [15]: >8
MBC [16]: > 8 µg/mL
Selectivity ratio [17]: >8
MIC [18]: 256 µg/mL
MBC [19]: > 256 µg/mL

CC[C@H]1OC(=O)[C@@](C)(F)C(=O)[C@H](C)[C@@H](O[C@@H]2O[C@H](C)C[C@H](N(C)C)[C@H]2O)[C@](C)(OC)C[C@@H](C)/C(=N\OCC#Cc2cncc(C(=O)NC)c2)[C@H](C)[C@H]2OC(=O)O[C@@]21C
MIC [1]: 0.5 µg/mL
MIC [2]: 0.125 µg/mL
MBC [3]: 0.25 µg/mL (≈ 0.305 µM)
MIC [4]: 8 µg/mL
Selectivity ratio [5]: 2
MIC [6]: 32 µg/mL
MIC [7]: 1 µg/mL
MBC [8]: 1 µg/mL (≈ 1.22 µM)
Selectivity ratio [9]: 1
MBC [10]: > 32 µg/mL
MBC [11]: 16 µg/mL (≈ 19.5 µM)
Selectivity ratio [12]: 2
MIC [13]: 0.062 µg/mL
MBC [14]: > 0.5 µg/mL
Selectivity ratio [15]: >8
MBC [16]: > 4 µg/mL
Selectivity ratio [17]: >8
MIC [18]: 256 µg/mL
MBC [19]: > 256 µg/mL

CC[C@H]1OC(=O)[C@@](C)(F)C(=O)[C@H](C)[C@@H](O[C@@H]2O[C@H](C)C[C@H](N(C)C)[C@H]2O)[C@](C)(OC/C=C/c2cncc(C(=O)O)c2)C[C@@H](C)/C(=N\OC)[C@H](C)[C@H]2OC(=O)O[C@@]21C
MIC [1]: 2 µg/mL
MIC [2]: 0.25 µg/mL
MBC [3]: 0.5 µg/mL (≈ 0.619 µM)
MIC [4]: 8 µg/mL
Selectivity ratio [5]: 2
MIC [6]: 1 µg/mL
MIC [7]: 32 µg/mL
MBC [8]: > 32 µg/mL
MBC [10]: 4 µg/mL (≈ 4.95 µM)
Selectivity ratio [20]: 4
MBC [11]: 8 µg/mL (≈ 9.9 µM)
Selectivity ratio [12]: 1
MIC [13]: 0.125 µg/mL
MBC [14]: > 1 µg/mL
Selectivity ratio [15]: >8
MBC [16]: > 16 µg/mL
Selectivity ratio [17]: >8
MIC [18]: > 256 µg/mL

CC[C@H]1OC(=O)[C@@](C)(F)C(=O)[C@H](C)[C@@H](O[C@@H]2O[C@H](C)C[C@H](N(C)C)[C@H]2O)[C@](C)(OC/C=C/c2cncc(C(N)=O)c2)C[C@@H](C)/C(=N\OC)[C@H](C)[C@H]2OC(=O)O[C@@]21C
MIC [1]: 0.125 µg/mL
MIC [2]: 0.062 µg/mL
MBC [3]: 0.125 µg/mL (≈ 0.155 µM)
MIC [4]: 4 µg/mL
Selectivity ratio [5]: 2
MIC [6]: 0.5 µg/mL
MIC [7]: 2 µg/mL
MBC [8]: 8 µg/mL (≈ 9.91 µM)
Selectivity ratio [9]: 4
MBC [10]: 4 µg/mL (≈ 4.96 µM)
Selectivity ratio [20]: 8
MBC [11]: 8 µg/mL (≈ 9.91 µM)
Selectivity ratio [12]: 2
MIC [13]: 0.031 µg/mL
MBC [14]: > 0.25 µg/mL
Selectivity ratio [15]: >8
MBC [16]: > 1 µg/mL
Selectivity ratio [17]: >8
MIC [18]: > 256 µg/mL

CC[C@H]1OC(=O)[C@@](C)(F)C(=O)[C@H](C)[C@@H](O[C@@H]2O[C@H](C)C[C@H](N(C)C)[C@H]2O)[C@](C)(OC/C=C/c2ccc3ncc(C(=O)O)cc3c2)C[C@@H](C)/C(=N\OC)[C@H](C)[C@H]2OC(=O)O[C@@]21C
MIC [1]: 0.062 µg/mL
MIC [2]: 0.031 µg/mL
MBC [3]: 0.062 µg/mL (≈ 0.0723 µM)
MIC [4]: 4 µg/mL
Selectivity ratio [5]: 2
MIC [6]: 0.5 µg/mL
MIC [7]: 8 µg/mL
MBC [8]: 16 µg/mL (≈ 18.6 µM)
Selectivity ratio [9]: 2
MBC [10]: 4 µg/mL (≈ 4.66 µM)
Selectivity ratio [20]: 8
MBC [11]: 8 µg/mL (≈ 9.32 µM)
Selectivity ratio [12]: 2
MIC [13]: ≤ 0.008 µg/mL
MBC [14]: > 0.062 µg/mL
Selectivity ratio [15]: >8
MBC [16]: 0.5 µg/mL (≈ 0.583 µM)
Selectivity ratio [17]: 8
MIC [18]: > 256 µg/mL
